The values below come from ChEMBL document CHEMBL4813972, “A grafted peptidomimetic for EGFR heterodimerization inhibition: Implications in NSCLC models” (Eur J Med Chem, 2021).

Calls of active or inactive are those of the source. No cut-off for these calls is given here.

One data set relates to A549. Kind of data set: Antiproliferative activity against human A549 cells overexpressing HER2 assessed as cell growth inhibition incubated for 72 hrs by cell titer glo assay. It counts as functional, cell-based. Conditions: A549, 72 h. Put shortly:
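Cells seeded at 1×10^4 per well, left overnight at 37 °C/5% CO2, then exposed to a concentration series of peptide (up to 200, down to 0.01 μM) for 72 h. 1% SDS and 1% DMSO served as controls. Cells were PBS-washed, CellTiter-Glo added and luminescence read. IC50 taken from three independent experiments per cell line.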
In general terms: In ATP-based viability assays light output follows the ATP content of the culture.

Data set [1] addresses Epidermal growth factor receptor and ErbB2 (HER1 and HER2) (Homo sapiens) (UniProt P04626+P00533). In words: Inhibition of HER2/EGFR dimerization in human A549 cells incubated for 48 hrs by proximity ligation assay. Conditions: dose 0.5-1 µM. In kind it is cell-based. Put shortly:
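A549 or Calu-3 cells (~1×10^4/well) on chamber slides, treated 48 h with 0.5 or 1 μM peptide. Controls: no compound, and one primary antibody omitted. Cells fixed in cold methanol, primary antibodies (EGFR, HER2, HER3) applied overnight at 4 °C, then PLA probes. Red fluorescence imaged at 40x and quantified over 3–6 fields.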

Data set [2] in a line: Thermal stability of compound at 15 uM incubated at 25 to 75 degC by MALDI-TOF analysis. In kind it is physicochemical. Put shortly: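 Peptide at 15 μM in acetonitrile heated from 25 to 75 °C. Mass checked at 25, 50 and 70 °C and at the end of the run.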
For a further data set, the system named is Calu-3. Kind of data set: Antitumor activity in human Calu-3 cells xenografted in Foxn1nu/Foxn1+ mouse assessed as reduction in tumor growth at 8 mg/kg, IT(Intratumoral) administered thrice a week for 21 days and measured on day 21 relative to control. In kind it is functional, organism-based. Conditions: time 21.0 day. Background: A xenograft is tissue or cells of one species grown in another, often human tumour cells in immunodeficient mice.

The nature of data set [3]: Toxicity in Foxn1nu/Foxn1+ mouse xenografted with human Calu-3 cells assessed as clinical observation at 8 mg/kg, IT(Intratumoral) administered thrice a week for 28 days and measured on day 28. Conditions: in vivo, other, 672 h, time 28 day. In kind it is organism-based.
Data set [4] deals with Mus musculus. In words: In vivo inhibition of HER2 in human Calu-3 cells xenografted in Foxn1nu/Foxn1+ mouse assessed as reduction in HER2 phosphorylation at 8 mg/kg, IT(Intratumoral) administered thrice a week for 28 days and measured on day 28 by Western blot analysis. To be noted: time 28.0 day. It counts as functional, organism-based. In short, it runs like this: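 Tumors taken from the Calu-3 intratumoral study (8 mg/kg three times weekly, 28 days). Two tumors frozen at −80 °C, homogenized and immunoblotted for p-HER2. Others fixed, paraffin-embedded and sectioned at 5 μm. Sections underwent citrate pH 6.0 antigen retrieval, H2O2 block and BSA/NGS/Triton block, EGFR/HER2 primaries overnight at 4 °C, then PLA probes; imaged at 10X/40X.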

The test system of data set [5] is Mus musculus. In words: In vivo inhibition of HER2/EGFR dimerization in human A549 cells harbouring KRAS mutant/wild type EGFR xenografted in Foxn1nu/Foxn1+ mouse by measuring reduction in red fluorescence at 6 mg/kg, iv administered twice a week for 5 weeks by proximity ligation assay. In kind it is functional, organism-based. Put shortly: (§1)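 Lung tumor sections from the A549-Red-FLuc i.v. metastasis mice (6 mg/kg i.v. twice weekly; sacrificed day 35). FFPE sections had citrate pH 6.0 antigen retrieval at 100 °C, peroxidase and serum blocking, primaries overnight at 4 °C, and PLA probes for EGFR:HER2 and HER2:HER3. Red fluorescence imaged at 40×.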

For data set [6], the system named is Mus musculus. Kind of data set: In vivo inhibition of HER2/HER3 dimerization in human A549 cells harbouring KRAS mutant/wild type EGFR xenografted in Foxn1nu/Foxn1+ mouse by measuring reduction in red fluorescence at 6 mg/kg, iv administered twice a week for 5 weeks by proximity ligation assay. It counts as functional, organism-based. In short, it runs like this:
as §1

A short description of data set [7]: Toxicity in BALB/c mouse assessed as Ki-67 expression in CD8+ at 6 mg/kg, iv administered on day 0 and 10 and spleenocytes collected on day 13 and incubated for 48 hrs by flow cytometry analysis. It counts as organism-based. Conditions: in vivo, 360 h, time 15 day. Put shortly:
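Female BALB/c mice given 6 mg/kg peptide in PBS i.v. (or PBS) on days 0 and 10, 12 mice in total. Splenocytes harvested day 13, RBC-lysed, and ≥2×10^6 cultured 48 h in RPMI/10% FBS with control media or peptide. Cells then stained for viability, CD3/CD4/CD8a and intracellular Ki67, and analyzed by flow cytometry.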

Another data set relates to NCI-H1975. Kind of data set: Synergistic antiproliferative activity against human NCI-H1975 cells assessed as combination index after 72 hrs in presence of lapatinib by cell titer glo assay. It counts as functional.

For `CC[C@H](C)[C@H]1C(=O)NC(=O)[C@H](CCCNC(=N)N)NC(=O)C[C@@H](c2cccc3ccccc23)NC(=O)N[C@H]2CSSC[C@H](NC(=O)C[C@@H](c3cccc4ccccc34)NC(=O)[C@H](CCCNC(=N)N)NC(=O)[C@@H]3CCCN3C(=O)[C@@H]3CCCN13)C(=O)N[C@@H](Cc1ccccc1)C(=O)N1CCC[C@H]1C(=O)N[C@@H](CC(=O)O)C(=O)NC(=O)[C@H](CC(=O)O)NC(=O)[C@H](Cc1ccccc1)NC2=O`, the IC50 (in general, the point on the concentration scale where inhibition reaches its midpoint) in the data set on A549 was 369 nM. Besides, in data set [1], the inhibition entry is “Dose-Dependent Effect”. In addition, the Stabilty entry in [2] is on record as “Stable”. Besides, the outcome in the data set with Calu-3 was Active. Also, the Activity result in data set [3] and in [7] was “Non-Toxic” each time. The inhibition entry with Mus musculus [4], with Mus musculus [5] and in the data set on Mus musculus [6] was “Active” throughout. Also, the CI in the data set with NCI-H1975 is recorded as 0.83.
